Measured values from ChEMBL document CHEMBL2417507, “Synthesis and bioevaluation of some new isoniazid derivatives” (Bioorg Med Chem, 2013).
≈ marks a conversion by molar mass, not a printed value. Calls of active or inactive are those of the source. No cut-off for these calls is given here.

Tests used:
HCT-8 [1] = assay: Cell cycle arrest in human HCT8 cells assessed as accumulation at S phase at 50 ug/mL after 24 hrs by propidium iodide staining-based flow cytometric analysis (reference value: 39.43%); format: ADME; conditions: hct-8, 24 h
[2] = test system: Radical scavenging activity; assay: Antioxidant activity assessed as DPPH radical scavenging activity at 0.1 mg/mL after 30 mins under dark conditions by spectrophotometric analysis relative to control; format: functional
Procedure, shortened: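 Compounds dissolved in methanol at 0.1 mg/mL; 0.2 mL mixed with 1.8 mL of 2 × 10^-4 M DPPH in methanol and kept in the dark 30 min. Absorbance read at 517 nm. The blank was DPPH plus methanol. TAC (%) = (Abs initial − Abs 30 min)/Abs initial × 100.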

[3] = Induction of apoptosis in human HCT8 cells assessed as viable cells at 50 ug/mL after 24 hrs by Annexin V-FITC and propidium iodide staining-based flow cytometric analysis (reference value: 87.7%); format: cell-based, HCT-8; conditions: read-out: Activity
Pseudomonas aeruginosa [4] = assay: Antibacterial activity against Pseudomonas aeruginosa ATCC 27853 assessed as growth inhibition at 1 mg/mL after 24 hrs by agar-disk diffusion technique; format: functional, organism-based
Procedure, shortened: (§1)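 Agar-disk diffusion, adapted: plates seeded with 0.5 McFarland suspension prepared from 24 h cultures; 5 µL of a 1 mg/mL compound solution spotted onto the seeded solid medium; incubated 24 h at 37 °C. Stocks made in DMSO.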

HCT-8 [5] = assay: Induction of apoptosis in human HCT8 cells assessed as necrotic cells at 50 ug/mL after 24 hrs by Annexin V-FITC and propidium iodide staining-based flow cytometric analysis (reference value: 7.73%); format: cell-based; conditions: hct-8, 24 h
HCT-8 [6] = assay: Cell cycle arrest in human HCT8 cells assessed as accumulation at G2/M phase at 50 ug/mL after 24 hrs by propidium iodide staining-based flow cytometric analysis (reference value: 13.83%); format: ADME; conditions: hct-8, 24 h
HCT-8 [7] = assay: Increase in NAT1 gene expression in human HCT8 cells at 50 ug/mL after 24 hrs by RT-PCR analysis; format: ADME, cell-based; conditions: hct-8, 24 h
Pseudomonas putida = assay: Antibacterial activity against Pseudomonas putida 160 assessed as growth inhibition at 1 mg/mL after 24 hrs by agar-disk diffusion technique; format: functional, organism-based; procedure, shortened: as §1
Citrobacter koseri = assay: Antibacterial activity against Citrobacter koseri 1742 assessed as growth inhibition at 1 mg/mL after 24 hrs by agar-disk diffusion technique; format: functional, organism-based; procedure, shortened: as §1
HCT-8 [8] = assay: Induction of apoptosis in human HCT8 cells assessed as early apoptotic cells at 50 ug/mL after 24 hrs by Annexin V-FITC and propidium iodide staining-based flow cytometric analysis (reference value: 1.57%); format: cell-based; conditions: hct-8, 24 h
HCT-8 [9] = assay: Cell cycle arrest in human HCT8 cells assessed as accumulation at G0/G1 phase at 50 ug/mL after 24 hrs by propidium iodide staining-based flow cytometric analysis (reference value: 46.43%); format: ADME; conditions: hct-8, 24 h
Staphylococcus hominis = assay: Antibacterial activity against Staphylococcus hominis 1813 assessed as growth inhibition at 1 mg/mL after 24 hrs by agar-disk diffusion technique; format: functional, organism-based; procedure, shortened: as §1
Acinetobacter baumannii [10] = assay: Antibacterial activity against Acinetobacter baumannii 192 assessed as growth inhibition at 1 mg/mL after 24 hrs by agar-disk diffusion technique; format: functional, organism-based; procedure, shortened: as §1
[11] = test system: Mycobacterium tuberculosis; assay: Antimycobacterial activity against Mycobacterium tuberculosis after 8 days by micro plate Alamar Blue assay; format: functional; conditions: 192 h
Procedure, shortened: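 Clinical M. tuberculosis strain grown in Middlebrook 7H9 broth. Compounds were dissolved in DMSO and serially diluted twofold on the plate, final 25 to 0.012 µg/mL. Plates were sealed and held 8 days at 37 °C. Alamar Blue with 10% Tween 80 (1:1) was then added for another 24 h at 37 °C. MIC was the lowest concentration preventing the blue-to-pink change.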

Acinetobacter baumannii [12] = assay: Antibacterial activity against Acinetobacter baumannii 136 assessed as growth inhibition at 1 mg/mL after 24 hrs by agar-disk diffusion technique; format: functional, organism-based; procedure, shortened: as §1
Pseudomonas aeruginosa [13] = assay: Antibacterial activity against Pseudomonas aeruginosa 1144 assessed as growth inhibition at 1 mg/mL after 24 hrs by agar-disk diffusion technique; format: functional, organism-based; procedure, shortened: as §1
Acinetobacter baumannii [14] = assay: Antibacterial activity against Acinetobacter baumannii 135 assessed as growth inhibition at 1 mg/mL after 24 hrs by agar-disk diffusion technique; format: functional, organism-based; procedure, shortened: as §1
HCT-8 [15] = assay: Increase in NAT2 gene expression in human HCT8 cells at 50 ug/mL after 24 hrs by RT-PCR analysis; format: ADME, cell-based; conditions: hct-8, 24 h
Enterobacter cloacae = assay: Antibacterial activity against Enterobacter cloacae 1845 assessed as growth inhibition at 1 mg/mL after 24 hrs by agar-disk diffusion technique; format: functional, organism-based; procedure, shortened: as §1
Staphylococcus aureus = assay: Antibacterial activity against Staphylococcus aureus assessed as growth inhibition at 1 mg/mL after 24 hrs by agar-disk diffusion technique; format: functional, organism-based; procedure, shortened: as §1
HCT-8 [16] = assay: Induction of apoptosis in human HCT8 cells assessed as late apoptotic cells at 50 ug/mL after 24 hrs by Annexin V-FITC and propidium iodide staining-based flow cytometric analysis (reference value: 2.97%); format: cell-based; conditions: hct-8, 24 h
HCT-8 [17] = assay: Decrease in NAT2 gene expression in human HCT8 cells at 25 ug/mL after 24 hrs by RT-PCR analysis; format: ADME, cell-based; conditions: hct-8, 24 h
HCT-8 [18] = assay: Cytotoxicity against human HCT8 cells at 50 ug/mL after 24 hrs by trypan blue exclusion assay; format: cell-based; conditions: hct-8, 24 h
Procedure, shortened: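 HCT8 cells (3 × 10^5 per 3.5-cm well) treated 24 h, then trypsinised, spun and resuspended in PBS. Suspension mixed 1:1 with 0.4% trypan blue for 1 min and viable/non-viable cells counted on a haemocytometer. Each experiment repeated three times.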

Morganella morganii = assay: Antibacterial activity against Morganella morganii 2810 assessed as growth inhibition at 1 mg/mL after 24 hrs by agar-disk diffusion technique; format: functional, organism-based; procedure, shortened: as §1
Proteus mirabilis = assay: Antibacterial activity against Proteus mirabilis 1751 assessed as growth inhibition at 1 mg/mL after 24 hrs by agar-disk diffusion technique; format: functional, organism-based; procedure, shortened: as §1
Acinetobacter baumannii [19] = assay: Antibacterial activity against Acinetobacter baumannii 247 assessed as growth inhibition at 1 mg/mL after 24 hrs by agar-disk diffusion technique; format: functional, organism-based; procedure, shortened: as §1
Klebsiella pneumoniae = assay: Antibacterial activity against Klebsiella pneumoniae 1756 assessed as growth inhibition at 1 mg/mL after 24 hrs by agar-disk diffusion technique; format: functional, organism-based; procedure, shortened: as §1
Acinetobacter baumannii [20] = assay: Antibacterial activity against Acinetobacter baumannii 125 assessed as growth inhibition at 1 mg/mL after 24 hrs by agar-disk diffusion technique; format: functional, organism-based; procedure, shortened: as §1
HCT-8 [21] = assay: Cell cycle arrest in human HCT8 cells assessed as accumulation at G0/G1 phase at 25 ug/mL after 24 hrs by propidium iodide staining-based flow cytometric analysis (reference value: 46.43%); format: ADME; conditions: hct-8, 24 h
HCT-8 [22] = assay: Cell cycle arrest in human HCT8 cells assessed as accumulation at S phase at 25 ug/mL after 24 hrs by propidium iodide staining-based flow cytometric analysis (reference value: 39.43%); format: ADME; conditions: hct-8, 24 h
HCT-8 [23] = assay: Cell cycle arrest in human HCT8 cells assessed as accumulation at G2/M phase at 25 ug/mL after 24 hrs by propidium iodide staining-based flow cytometric analysis (reference value: 13.83%); format: ADME; conditions: hct-8, 24 h
Escherichia coli = assay: Antibacterial activity against Escherichia coli 1777 assessed as growth inhibition at 1 mg/mL after 24 hrs by agar-disk diffusion technique; format: functional, organism-based; procedure, shortened: as §1
Pseudomonas aeruginosa [24] = assay: Antibacterial activity against Pseudomonas aeruginosa 165 assessed as growth inhibition at 1 mg/mL after 24 hrs by agar-disk diffusion technique; format: functional, organism-based; procedure, shortened: as §1
Acinetobacter baumannii [25] = assay: Antibacterial activity against Acinetobacter baumannii 122 assessed as growth inhibition at 1 mg/mL after 24 hrs by agar-disk diffusion technique; format: functional, organism-based; procedure, shortened: as §1
HCT-8 [26] = assay: Decrease in NAT1 gene expression in human HCT8 cells at 25 ug/mL after 24 hrs by RT-PCR analysis; format: ADME, cell-based; conditions: hct-8, 24 h

NC(S)(/C=C/c1ccccc1)NNC(=O)c1ccncc1 (stereo unspecified)
Activity (HCT-8 [1]): 25.9% | TAC [2]: 88.2% | viability at 24 h, 50 ug/mL [3]: 67.9% | growth inhibition (GI) (Pseudomonas aeruginosa [4]): Active | Activity (HCT-8 [5]): 18.9% | Activity (HCT-8 [6]): 18.72% | Activity (HCT-8 [7]): Toxic | growth inhibition (GI) (Pseudomonas putida): Active | growth inhibition (GI) (Citrobacter koseri): Active | Activity (HCT-8 [8]): 0.95% | Activity (HCT-8 [9]): 59.95% | growth inhibition (GI) (Staphylococcus hominis): Active | growth inhibition (GI) (Acinetobacter baumannii [10]): Active | MIC [11]: 0.391 µg/mL (≈ 1.3 µM) | growth inhibition (GI) (Acinetobacter baumannii [12]): Active | growth inhibition (GI) (Pseudomonas aeruginosa [13]): Active | growth inhibition (GI) (Acinetobacter baumannii [14]): Active | Activity (HCT-8 [15]): Toxic | growth inhibition (GI) (Enterobacter cloacae): Active | growth inhibition (GI) (Staphylococcus aureus): Active | Activity (HCT-8 [16]): 12.2%

NC(=S)/C=C/c1ccc(Cl)cc1
Activity (HCT-8 [17]): Toxic | Activity (HCT-8 [18]): Toxic | TAC [2]: 15.7% | viability at 24 h, 50 ug/mL [3]: 18.7% | growth inhibition (GI) (Morganella morganii): inactive | growth inhibition (GI) (Pseudomonas aeruginosa [4]): inactive | growth inhibition (GI) (Proteus mirabilis): inactive | growth inhibition (GI) (Acinetobacter baumannii [19]): inactive | Activity (HCT-8 [5]): 24.9% | growth inhibition (GI) (Klebsiella pneumoniae): inactive | growth inhibition (GI) (Acinetobacter baumannii [20]): inactive | growth inhibition (GI) (Pseudomonas putida): Active | Activity (HCT-8 [8]): 22.7% | Activity (HCT-8 [21]): 31.35% | Activity (HCT-8 [22]): 56.31% | growth inhibition (GI) (Acinetobacter baumannii [12]): Active | growth inhibition (GI) (Acinetobacter baumannii [14]): Active | growth inhibition (GI) (Staphylococcus aureus): Active | Activity (HCT-8 [23]): 13.01% | Activity (HCT-8 [16]): 33.7%

NC(=S)/C=C/c1ccccc1
growth inhibition (GI) (Escherichia coli): Active | Activity (HCT-8 [18]): Toxic | growth inhibition (GI) (Pseudomonas aeruginosa [24]): Active | TAC [2]: 35.7% | viability at 24 h, 50 ug/mL [3]: 28.3% | growth inhibition (GI) (Acinetobacter baumannii [25]): Active | growth inhibition (GI) (Proteus mirabilis): Active | Activity (HCT-8 [5]): 22.9% | growth inhibition (GI) (Klebsiella pneumoniae): Active | growth inhibition (GI) (Pseudomonas putida): Active | growth inhibition (GI) (Citrobacter koseri): Active | Activity (HCT-8 [8]): 12.9% | Activity (HCT-8 [21]): 33.09% | Activity (HCT-8 [22]): 43.45% | growth inhibition (GI) (Staphylococcus hominis): Active | growth inhibition (GI) (Acinetobacter baumannii [12]): Active | growth inhibition (GI) (Acinetobacter baumannii [14]): Active | growth inhibition (GI) (Enterobacter cloacae): Active | growth inhibition (GI) (Staphylococcus aureus): Active | Activity (HCT-8 [23]): 27.82% | Activity (HCT-8 [16]): 36% | Activity (HCT-8 [26]): Toxic

Cc1ccc(/C=C/C(N)(S)NNC(=O)c2ccncc2)cc1 (stereo unspecified)
growth inhibition (GI) (Pseudomonas aeruginosa [24]): Active | Activity (HCT-8 [1]): 13.1% | TAC [2]: 12.5% | viability at 24 h, 50 ug/mL [3]: 54.3% | growth inhibition (GI) (Pseudomonas aeruginosa [4]): inactive | growth inhibition (GI) (Proteus mirabilis): inactive | growth inhibition (GI) (Acinetobacter baumannii [19]): inactive | Activity (HCT-8 [5]): 28.5% | Activity (HCT-8 [6]): 11.15% | Activity (HCT-8 [7]): Toxic | growth inhibition (GI) (Pseudomonas putida): Active | Activity (HCT-8 [8]): 1.16% | Activity (HCT-8 [9]): 72.35% | growth inhibition (GI) (Staphylococcus hominis): Active | growth inhibition (GI) (Acinetobacter baumannii [10]): inactive | MIC [11]: 0.781 µg/mL (≈ 2.48 µM) | growth inhibition (GI) (Acinetobacter baumannii [12]): Active | growth inhibition (GI) (Pseudomonas aeruginosa [13]): Active | growth inhibition (GI) (Acinetobacter baumannii [14]): Active | Activity (HCT-8 [15]): Toxic | growth inhibition (GI) (Enterobacter cloacae): Active | growth inhibition (GI) (Staphylococcus aureus): Active | Activity (HCT-8 [16]): 16%
